These results are taken from ChEMBL document CHEMBL1764968, “Structural simplification of bioactive natural products with multicomponent synthesis. 3. Fused uracil-containing heterocycles as novel topoisomerase-targeting agents” (2011).

Each structure is given as a SMILES string. Active and inactive are the calls of the source. No cut-off for these calls is given here.

For one assay, the system named is SK-MEL. In words: Cytotoxicity against human SK-MEL cells after 72 hrs by MTT assay. Format: functional. Put shortly:
(§1)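 Cells plated 24 h in 96-well plates at 10,000–40,000 cells/mL depending on line. U373 grown in MEM, other lines in RPMI, both with 5% heat-inactivated FCS. Cells exposed to compounds (or none, control) for 72 h. MTT reduction to formazan read at 570 nm against 630 nm reference. Sextuplicate per condition.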
(In general: Tetrazolium assays rely on reduction of a dye to a coloured formazan, in cell work by metabolically active cells.)

For a further assay, the system named is A549. In words: Cytotoxicity against human A549 cells after 72 hrs by MTT assay. The assay is classed as functional. Particulars: A549, 72 h. Put shortly:
as §1

Assay [1] addresses T1, DNA topoisomerase 1 (Homo sapiens) (UniProt P11387).
T1 sequence (whole entry): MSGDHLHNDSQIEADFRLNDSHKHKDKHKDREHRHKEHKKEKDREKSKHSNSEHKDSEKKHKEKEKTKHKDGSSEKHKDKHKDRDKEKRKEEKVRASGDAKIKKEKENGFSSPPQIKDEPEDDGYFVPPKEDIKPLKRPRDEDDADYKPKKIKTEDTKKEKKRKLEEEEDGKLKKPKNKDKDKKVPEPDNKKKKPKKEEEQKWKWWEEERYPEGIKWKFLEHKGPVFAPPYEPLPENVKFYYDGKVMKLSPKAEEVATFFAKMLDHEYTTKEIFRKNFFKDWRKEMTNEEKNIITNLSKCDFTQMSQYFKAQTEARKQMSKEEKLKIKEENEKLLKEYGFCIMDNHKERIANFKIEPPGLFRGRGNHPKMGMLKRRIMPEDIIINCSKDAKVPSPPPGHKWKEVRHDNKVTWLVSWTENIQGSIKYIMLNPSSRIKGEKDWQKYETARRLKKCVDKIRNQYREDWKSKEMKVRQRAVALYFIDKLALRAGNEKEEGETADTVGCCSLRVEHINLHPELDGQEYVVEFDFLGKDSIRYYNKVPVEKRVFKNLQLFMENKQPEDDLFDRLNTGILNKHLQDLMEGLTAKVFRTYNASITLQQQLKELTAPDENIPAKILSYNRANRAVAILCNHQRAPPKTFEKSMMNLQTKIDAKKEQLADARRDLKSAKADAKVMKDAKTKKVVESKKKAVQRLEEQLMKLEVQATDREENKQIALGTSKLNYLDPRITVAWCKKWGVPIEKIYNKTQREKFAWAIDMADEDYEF
Description: Effect on human DNA topoisomerase 1-mediated supercoiled pGEM1 plasmid DNA cleavage complex stabilization at up to 100 uM by agarose gel electrophoresis.

The test system of another assay is MCF7. In words: Cytotoxicity against human MCF7 cells after 72 hrs by MTT assay. To be noted: MCF7, 72 h. The assay is classed as functional. In outline:
as §1

A further assay relates to Jurkat. In words: Cytotoxicity against human Jurkat cells after 72 hrs by MTT assay. Format: functional. In outline: as §1
The target of assay [2] is T1, DNA topoisomerase 1 (Homo sapiens). In words: Inhibition of human DNA topoisomerase 1-mediated relaxation of supercoiled pGEM1 plasmid DNA at 250 uM after 30 mins by agarose gel electrophoresis. Put shortly: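 Enzyme source: nuclear extract of MCF-7 cells (0.1 μL). 250 ng supercoiled pGEM1 plasmid incubated 30 min at 37 °C with compound (10–250 μM) in 10 mM Tris pH 7.9, 100 mM KCl, 10 mM MgCl2, 0.5 mM DTT, 0.5 mM EDTA, 0.03 mg/mL BSA. Camptothecin 100 μM as positive control. Stopped with SDS/proteinase K, 30 min at 37 °C. Run on 1% agarose, stained with ethidium bromide.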

For another assay, the system named is HeLa. Description: Cytotoxicity against human HeLa cells after 72 hrs by MTT assay. The assay is classed as functional. Put shortly:
as §1

Assay [3] in a line: Cytotoxicity against human U373 cells after 72 hrs by MTT assay. The assay is classed as functional, U-373MG ATCC. To be noted: U373 MG. Put shortly: as §1
In the next assay the test system is PC-3. In words: Cytotoxicity against human PC3 cells after 72 hrs by MTT assay. The assay is classed as functional. To be noted: PC-3, 72 h. Put shortly: as §1
The test system of another assay is LoVo. Description: Cytotoxicity against human LoVo cells after 72 hrs by MTT assay. Format: functional. In outline: as §1
The next assay relates to U-373MG ATCC. Description: Cytostatic activity against human U373 cells assessed as morphological changes after 72 hrs by phase contrast microscopy. The assay is classed as functional, cell-based.
Assay [4] concerns the target DNA topoisomerase 2-alpha (Homo sapiens) (UniProt P11388). In words: Inhibition of human DNA topoisomerase 2-mediated decatenation of catenated kinetoplast DNA at 5 uM after 1 hr by agarose gel electrophoresis. In outline:
(§2)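 0.2 μg catenated kinetoplast DNA incubated 1 h at 37 °C with compound in 50 mM Tris-Cl pH 8.0, 150 mM NaCl, 10 mM MgCl2, 5 mM ATP, 0.5 mM DTT, 30 μg/mL BSA. Doxorubicin 5 μM as positive control. Stopped with SDS/proteinase K, 30 min at 37 °C. Run on 1% agarose (55 V, 2 h), stained with ethidium bromide.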

Assay [5] has the same target. Description: Inhibition of human DNA topoisomerase 2-mediated decatenation of catenated kinetoplast DNA at 1 uM after 1 hr by agarose gel electrophoresis. Put shortly:
as §2

DNA topoisomerase 2-alpha (Homo sapiens), sequence (P11388 whole entry): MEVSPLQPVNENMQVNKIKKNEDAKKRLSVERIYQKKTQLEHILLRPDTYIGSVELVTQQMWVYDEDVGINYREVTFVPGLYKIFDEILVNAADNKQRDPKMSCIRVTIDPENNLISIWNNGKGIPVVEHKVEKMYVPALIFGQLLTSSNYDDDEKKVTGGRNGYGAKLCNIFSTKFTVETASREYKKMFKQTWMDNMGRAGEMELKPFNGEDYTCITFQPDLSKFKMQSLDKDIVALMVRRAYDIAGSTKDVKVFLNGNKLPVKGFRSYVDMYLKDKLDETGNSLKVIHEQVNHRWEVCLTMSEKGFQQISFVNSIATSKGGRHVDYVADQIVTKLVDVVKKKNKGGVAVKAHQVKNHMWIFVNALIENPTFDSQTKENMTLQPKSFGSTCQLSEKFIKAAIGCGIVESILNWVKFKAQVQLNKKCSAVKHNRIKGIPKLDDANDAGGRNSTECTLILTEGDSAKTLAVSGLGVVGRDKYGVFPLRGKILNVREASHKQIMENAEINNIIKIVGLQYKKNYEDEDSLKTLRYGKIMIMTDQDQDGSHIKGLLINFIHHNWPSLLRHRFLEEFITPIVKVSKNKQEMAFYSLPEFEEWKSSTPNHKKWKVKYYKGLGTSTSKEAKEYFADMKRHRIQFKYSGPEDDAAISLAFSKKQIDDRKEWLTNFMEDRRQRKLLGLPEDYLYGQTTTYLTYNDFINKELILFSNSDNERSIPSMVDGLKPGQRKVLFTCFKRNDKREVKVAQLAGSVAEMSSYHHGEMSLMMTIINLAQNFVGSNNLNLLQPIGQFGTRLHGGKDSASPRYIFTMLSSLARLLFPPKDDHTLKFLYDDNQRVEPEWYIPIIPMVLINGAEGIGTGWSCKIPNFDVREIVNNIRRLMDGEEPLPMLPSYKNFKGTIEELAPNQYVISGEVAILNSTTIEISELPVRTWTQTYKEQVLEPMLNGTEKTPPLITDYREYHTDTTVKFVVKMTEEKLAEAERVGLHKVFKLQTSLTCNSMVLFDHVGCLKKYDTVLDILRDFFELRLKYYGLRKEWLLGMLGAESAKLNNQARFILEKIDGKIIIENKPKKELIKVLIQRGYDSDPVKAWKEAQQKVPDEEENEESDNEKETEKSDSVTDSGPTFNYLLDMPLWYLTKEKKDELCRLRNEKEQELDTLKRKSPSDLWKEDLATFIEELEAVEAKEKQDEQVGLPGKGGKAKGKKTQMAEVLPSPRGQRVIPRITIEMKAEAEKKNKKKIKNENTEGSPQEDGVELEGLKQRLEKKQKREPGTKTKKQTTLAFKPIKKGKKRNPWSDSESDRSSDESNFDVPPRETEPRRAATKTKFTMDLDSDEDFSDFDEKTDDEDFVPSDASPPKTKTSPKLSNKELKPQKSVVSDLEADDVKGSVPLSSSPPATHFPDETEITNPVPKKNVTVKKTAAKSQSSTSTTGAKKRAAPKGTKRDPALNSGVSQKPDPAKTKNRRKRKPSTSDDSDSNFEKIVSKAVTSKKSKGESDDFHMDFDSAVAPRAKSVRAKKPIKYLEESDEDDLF

As for `CSc1ccc(C2C3=C(Nc4[nH]c(=O)[nH]c(=O)c42)c2ccccc2C3=O)cc1` (stereo not drawn), the GI50 (commonly the concentration that inhibits growth by half) with SK-MEL stood at 1800 nM; in the assay on A549, 470 nM; with MCF7 it was 360 nM; in the assay with Jurkat, 190 nM; in the assay on HeLa, 370 nM; in assay [3], 100 nM. The GI50 stood at 400 nM in the assay with PC-3 and 490 nM with LoVo. For the same compound, the result in assay [1] was inactive. The inhibition result in assay [2] is “Active”. The outcome with U-373MG ATCC was Active.

Turning to `COc1cccc2c1C(=O)c1c(O)c3c(c(O)c1C2=O)C[C@@](O)(C(=O)CO)C[C@@H]3O[C@H]1C[C@H](N)[C@H](O)[C@H](C)O1`, the inhibition entry in assay [4] was “Active”.

Consider `CSc1ccc(-c2c3c(nc4[nH]c(=O)[nH]c(=O)c24)-c2ccccc2C3=O)cc1`, for which the GI50 is 230 nM in the assay on SK-MEL; 610 nM with A549; 450 nM in the assay with MCF7; 50 nM with Jurkat; 170 nM in the assay with HeLa; 100 nM in [3]. Also, the figures for the GI50 in the assay with PC-3 and in the assay with LoVo were 190 nM and 290 nM, respectively. Moreover, the inhibition entry in assay [4], in assay [2] and in assay [5] was “Active” in each case. The result in assay [1] was inactive. In the assay with U-373MG ATCC, the result was Active.

Regarding `Cc1ccc(C2C3=C(Nc4[nH]c(=O)[nH]c(=O)c42)c2ccccc2C3=O)cc1C` (stereo not drawn), the GI50 in the assay on SK-MEL is 960 nM; with A549, 290 nM; in the assay on MCF7, 340 nM; in the assay with Jurkat, 190 nM; with HeLa, 780 nM; in assay [3], 430 nM. The GI50 in the assay on PC-3 was 4200 nM; in the assay on LoVo it was 490 nM. Also, the outcome in [1] was inactive. Moreover, the outcome with U-373MG ATCC was Active.

For the compound `Cc1ccc(-c2c3c(nc4[nH]c(=O)[nH]c(=O)c24)-c2ccccc2C3=O)cc1C`, the GI50 amounted to 450 nM in the assay with SK-MEL; 140 nM in the assay with A549; 190 nM in the assay on MCF7; 170 nM in the assay with Jurkat; 190 nM in the assay on HeLa; 500 nM in [3]. Moreover, the values for the GI50 in the assay on PC-3 and with LoVo were 480 nM and 330 nM, respectively. The inhibition result in assay [4] and in assay [5] was “Active” in each case. Further, the outcome in assay [1] was inactive. Further, the result in the assay on U-373MG ATCC was Active.

Consider `COc1cc(C2C3=C(Nc4[nH]c(=O)[nH]c(=O)c42)c2ccccc2C3=O)cc(Br)c1OC` (stereo not drawn), for which the GI50 was found to be 480 nM in the assay on SK-MEL; 480 nM with A549; 780 nM in the assay with MCF7; 200 nM in the assay with Jurkat; 3800 nM in the assay with HeLa; 370 nM in [3]. The figures for the GI50 in the assay on PC-3 and with LoVo were more than 10000 nM and 380 nM, respectively.

For the compound `O=C1c2ccccc2-c2nc3[nH]c(=O)[nH]c(=O)c3cc21`, the GI50 in the assay with SK-MEL is 10000 nM; with A549 it was more than 10000 nM; in the assay on MCF7, more than 10000 nM; in the assay on Jurkat it was more than 10000 nM; in the assay on HeLa, more than 10000 nM; in assay [3], 7500 nM. Also, the GI50 in the assay with PC-3 was more than 10000 nM; with LoVo it was 9500 nM.
